Bioassay records deposited in PubChem BioAssay by several laboratories.
STEP inh: STEP (human) phosphatase inhibition. P54829. recombinant STEP, OMFP fluorogenic substrate, fluorescence. inhibition, % at 20 µM. 0.25% of 360,000 active. AID 588621;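 active = inhibition at 20 µM, scaled per plate between control wells, above about 37%, limit read from the data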;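 note: 0% = DMSO with enzyme and substrate and 100% = substrate only without enzyme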
Target sequence (P54829 whole entry, looked up): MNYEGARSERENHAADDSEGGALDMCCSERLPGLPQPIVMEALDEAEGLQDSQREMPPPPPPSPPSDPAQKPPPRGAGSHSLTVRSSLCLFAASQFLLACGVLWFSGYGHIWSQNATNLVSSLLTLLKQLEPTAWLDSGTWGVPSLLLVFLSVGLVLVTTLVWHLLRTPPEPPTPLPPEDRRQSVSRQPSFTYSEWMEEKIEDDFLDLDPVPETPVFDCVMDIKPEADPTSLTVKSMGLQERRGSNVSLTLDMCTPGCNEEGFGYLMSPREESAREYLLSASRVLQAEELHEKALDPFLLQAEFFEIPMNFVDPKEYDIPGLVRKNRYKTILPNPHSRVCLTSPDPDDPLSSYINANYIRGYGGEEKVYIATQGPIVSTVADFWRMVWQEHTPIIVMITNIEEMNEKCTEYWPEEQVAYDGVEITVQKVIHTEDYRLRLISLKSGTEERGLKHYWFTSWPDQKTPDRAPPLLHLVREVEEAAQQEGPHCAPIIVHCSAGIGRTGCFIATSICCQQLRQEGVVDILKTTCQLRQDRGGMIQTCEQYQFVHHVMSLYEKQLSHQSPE
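System: STEP (striatal-enriched tyrosine phosphatase) enzyme, cell-free; medium: Bis-Tris pH 6.0 buffer with DTT, detergent; dosing: 20 µM, 1% DMSO; times: reaction 20 min, ambient temperature; detection: fluorescence, 480/540 nm; read-out basis: normalized % inhibition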
LMPTP block: LMPTP (human) inhibition | AID 651560 | recombinant LMPTP-A, OMFP fluorogenic substrate, fluorescence intensity | 0.22% of 360,000 active | inhibition, % at 20 µM | P24666;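 active = compounds that cut the enzyme signal by at least half of the control window in the single-dose screen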;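 note: plate controls were DMSO wells with enzyme plus substrate for no effect and substrate without enzyme for full effect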
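Assay system: LMPTP-A enzyme. Input: 0.625 nM LMPTP-A final. Probe or stimulus: 400 µM OMFP. Compound dosing: single 20 µM dose. Schedule: 50 min dark incubation at room temperature. Detection: fluorescence intensity of OMFP turnover product. Read-out: percent inhibition versus substrate-only and uninhibited controls. Benchmarks: no-enzyme low control, uninhibited high control.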
DNMT1 inh: blocks human DNA methyltransferase DNMT1 | 0.83% of 360,000 active | DNMT1 molecular beacon, Hinp1I cleavage, fluorescence | inhibition (reported as % activation of signal), % at 10 µM | P26358; in the data active = inhibition above about 50%
Scp-1 inhibitor: Scp-1 (human) phosphatase inhibition | Q9GZU7 | Recombinant Scp1, phosphopeptide, malachite green phosphate absorbance | inhibition, % at 20 µM | 0.88% of 340,000 active | AID 493091;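 active = inhibition above about 50% at 20 µM, limit read from the data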;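 note: plate controls were DMSO wells with enzyme for no effect and wells lacking enzyme for full effect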
Target sequence (Q9GZU7 76-261 limits assumed): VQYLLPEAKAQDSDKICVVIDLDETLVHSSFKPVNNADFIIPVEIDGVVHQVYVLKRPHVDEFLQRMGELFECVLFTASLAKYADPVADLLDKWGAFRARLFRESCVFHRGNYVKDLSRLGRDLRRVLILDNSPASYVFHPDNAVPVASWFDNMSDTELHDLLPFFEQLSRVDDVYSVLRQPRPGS
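assay system = SCP-1 phosphatase catalytic domain, residues 76-261 | buffer or medium = 50 mM Tris acetate pH 5.5, 0.005% Tween-20, 10 mM MgCl2 | incubation = enzyme reaction 45 min at room temperature, colour 5 min, stabilisation 30 min | signal = Phosphate-binding colour reagent, absorbance read at 630 nm | measure = % inhibition at 20 µM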
GRK2 aptamer HTS: inhibitors of human GRK2 displacing RNA aptamer | P25098 | bead flow cytometry, FAM-aptamer displacement from GRK2 | inhibition of aptamer binding, % at 10 µM | 0.59% of 330,000 active;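 active = inhibition of aptamer binding above 40%, roughly 3 SD of noise, on plates passing a quality check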;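 note: median bead fluorescence of bound FAM aptamer so fluorescent compounds give negative values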
SUMO1 PPI mod: SUMO1-SIM interaction modulation | inhibition, % at 20 µM | SUMO1 binding to a labelled peptide, TR-FRET, 1 h | AID 602429 | P63165 | 0.33% of 360,000 active; in the data active = inhibition above about 37%
The depositor's hits bear a star; . = no result given; ! = not confirmed by another sample. An excerpt weighted towards active compounds, which were near 2.1% of everything screened.

SMILES | STEP inh | LMPTP block | DNMT1 inh | Scp-1 inhibitor | GRK2 aptamer HTS | SUMO1 PPI mod
CNC(CC(C)C)C(=O)NC1C(=O)NC(CC(N)=O)C(=O)NC2C(=O)NC3C(=O)NC(C(=O)NC(C(=O)O)c4cc(O)cc(O)c4-c4cc3ccc4O)C(O)c3ccc(c(Cl)c3)Oc3cc2cc(c3OC2OC(CO)C(O)C(O)C2OC2CC(C)(N)C(O)C(C)O2)Oc2ccc(cc2Cl)C1O (stereo not given) | -0.9 | 0.4 | -2.4 | -3.5 | 0.0 | 50.8*
CCN(CC)CCNc1ccc(C)c2sc3ccc(O)cc3c(=O)c12 | 2.7 | 0.3 | 53.8* | 12.1 | . | -25.6
CCOC(=O)C1=C(COc2ccccc2)NC(=O)NC1c1ccc(Br)cc1 (stereo not given) | -0.9 | 2.2 | 3.6 | 38.9 | 0.0 | 46.8*
O=C(O)/C(=C\c1ccc(Cl)c([N+](=O)[O-])c1)c1ccc(S(=O)(=O)N2CCCC2)s1 | 5.6 | 27.5 | 72.3* | 66.2* | 0.0 | 10.6
Nc1cc2nsnc2cc1Br | 35.1 | 21.7 | 111.5* | 5.7 | 12.0 | 79.6*
COc1ccccc1-n1c(SCC(=O)N2CCOCC2)nc2cccnc21 | -0.9 | 0.0 | -0.4 | -0.3 | 0.0 | 1.8
O=C(CN1CCN(S(=O)(=O)c2ccc(F)cc2)CC1)c1ccc(O)c(O)c1 | 2.1 | 66.2* | 2.1 | -2.3 | 1.0 | -1.5
O=c1ccc2cc3c([nH]c4ccc(Br)cc43)oc-2c1O | 1.3 | 51.6* | 7.4 | . | 5.0 | 22.4
O=C(CSc1nc(-c2ccccc2)cs1)NC(=O)NCc1ccco1 | 1.3 | 1.3 | -8.4 | -5.5 | 1.0 | 3.7
Cc1c(C(=O)O)sc2nc(/C=C/c3ccccc3OC(F)F)[nH]c(=O)c12 | 9.0 | 3.8 | 1.9 | 39.0 | 0.0 | -3.1
O=c1c2ccccc2nc(SCc2ccncc2)n1CC1CCCO1 (stereo not given) | -1.5 | 0.1 | 2.2 | 1.9 | 1.0 | -3.4
COc1cccc(NC(=O)COC(=O)CCC2CCCC2)c1 | 0.3 | 1.3 | -5.8 | -8.2 | 1.0 | 7.0
O=C1C(SCCO)=C(SCCO)C(=O)c2ccccc21 | 24.3 | 22.1 | 80.7* | -6.2 | 3.0 | 35.5
CCc1nonc1NC(=O)c1oc2cc(C)c(C)cc2c1C | -1.1 | -1.1 | 13.4 | 3.1 | 2.0 | -1.9
CCc1ccc(C=C2SC(=S)N(CCCC(=O)Nc3ccc(C(=O)O)cc3)C2=O)cc1 | 1.0 | 59.2* | 2.0 | . | . | -13.2
COc1ccc(/C=N/NC(=O)c2cc(O)c(O)c(O)c2)cc1Cn1cc([N+](=O)[O-])cn1 | 5.4 | 62.0* | 21.6 | 83.2* | . | 8.4
O=C(NN=Cc1ccc(O)c(O)c1)c1ccccc1 | 1.6 | 3.6 | 12.7 | . | . | -5.7
Cc1ccccc1Nc1cc2ccccc2c(=O)[nH]1 | 7.6 | 9.2 | 83.7* | -7.5 | 1.0 | 20.5
CCCc1nc2ccccc2c(C(=O)OCC(=O)N2CCc3ccccc32)c1CC | 2.5 | 4.1 | -6.9 | -1.9 | 4.0 | -2.0
Nc1ccc(Cn2ccc3c4c(N)nc(N)nc4ccc32)cc1 | 2.4 | 64.3* | -4.0 | 17.0 | . | 27.4
CC[N+](CC)(CC)CCOc1cccc(OCC[N+](CC)(CC)CC)c1OCC[N+](CC)(CC)CC | -0.1 | -5.8 | -2.2 | 95.8* | 3.0 | -12.6
CCN(CC)C(=O)[C@H]1C[C@H](CC(=O)NC(C)(C)C)C(=O)N2CCc3c([nH]c4cc(-c5ccco5)ccc34)[C@]12C | 0.8 | 3.0 | -2.2 | -4.0 | 44.0* | -1.1
O=C(COC(=O)c1ccc(Cl)c(S(=O)(=O)N2CCOCC2)c1)Nc1ccc2[nH]c(=O)[nH]c2c1 | -1.7 | -0.5 | -1.6 | 3.2 | 0.0 | 83.6*
C=CCN(CC=C)S(=O)(=O)c1ncn[nH]1 | 1.5 | -2.9 | 41.4 | 0.5 | 3.0 | 43.6*
CC(=O)Nc1ccc(C=NNc2nnc(NN=Cc3ccc(NC(C)=O)cc3)c3ccccc23)cc1 | 18.8 | 3.0 | -31.0 | 1.1 | . | 39.5*
SMILES | STEP inh | LMPTP block | DNMT1 inh | Scp-1 inhibitor | GRK2 aptamer HTS | SUMO1 PPI mod
COc1ccccc1N1CCN(S(=O)(=O)c2ccc3c(c2)NC(=O)C(C)S3)CC1 (stereo not given) | 1.5 | 1.9 | -1.8 | -6.2 | 2.0 | 0.3
COc1cc(C(=O)N2CCN(c3ccccc3)CC2)c2ccccc2n1 | 1.8 | -0.6 | 5.9 | -5.0 | . | -0.3
N#C/C(=C/c1cccn1-c1cccc(C(=O)O)c1)c1ccc(Cl)cc1 | 5.6 | 7.7 | 79.9* | 33.0 | 22.0 | -6.3
O=C(CN1CCN(S(=O)(=O)c2ccc(Cl)cc2)CC1)c1ccc(O)c(O)c1 | 2.1 | 59.4* | 2.8 | 6.8 | 0.0 | -1.2
COc1ccc2oc(=Nc3ccc(C(=O)O)cc3)c(C(=O)NCc3ccco3)cc2c1 | -2.6 | 0.9 | 4.4 | -9.4 | 1.0 | 64.8*
COc1cc(-c2noc(C)c2/C=C/c2ccc(C(=O)O)cc2)cc(OC)c1OC | 2.4 | 2.1 | 60.6* | 16.1 | 29.0 | -2.8
COc1cccc(C2=NOC(C(=O)Nc3ccc(OC)c(OC)c3)C2)c1 (stereo not given) | 1.9 | 0.9 | -3.1 | -8.4 | 3.0 | 0.2
CC(C)(C)NC(=O)C(c1cc2ccccc2o1)n1c(=O)c(-c2ccccc2)nc2ccccc21 (stereo not given) | . | 2.8 | . | . | . | -3.9
Cc1cc(C)n(CCc2nc(-c3ccco3)cs2)n1 | 9.7 | 8.6 | 36.4 | 32.0 | 0.0 | 9.9
CCOc1ccc(NC(=O)c2ccc(N)cc2)cc1 | -0.9 | -0.6 | -2.4 | -9.1 | 4.0 | -1.0
CC(C)Cc1nc2oc3c(N4CCN(CCO)CC4)ncnc3c2c2c1CCCC2 | 1.9 | 0.5 | -7.2 | -7.8 | 45.0* | 1.2
CCn1c(SCc2nc3sc(C(=O)O)c(C)c3c(=O)[nH]2)nc2ccccc21 | 15.7 | 1.6 | 43.8 | 65.4* | 8.0 | 40.7*
COc1cc(OC)c2c(O)c3c(c(-c4c5c(c(O)c6c(OC)cc(OC)cc46)CO[C@@H](C)[C@H]5O)c2c1)[C@H](O)[C@H](C)OC3 | -2.0 | 51.4* | 100.3* | 55.5* | 0.0 | 12.7
CCOc1ccc(N2CC(C(=O)Nc3ccccc3C(=O)NC3CC3)CC2=O)cc1 (stereo not given) | -0.8 | 0.6 | 1.0 | 4.4 | 0.0 | -3.9
COc1ccccc1CNC(=O)Cc1ccc(Br)cc1 | -0.5 | -1.7 | 5.8 | 1.6 | 0.0 | 3.5
N#C/C(=C\c1ccc(O)c([N+](=O)[O-])c1)c1nc2ccccc2s1 | 19.5 | 2.1 | 4.5 | 48.6 | . | 2.7
